Laboratory results published in ChEMBL document CHEMBL1122794, “[(Arylcarbonyl)oxy]propanolamines. 1. Novel beta-blockers with ultrashort duration of action” (J Med Chem, 1984).
Activity calls are given as the source filed them. No cut-off for these calls is given here.

Tests used:
[1] = Selectivity determined by expression 10[pA2(atria) - pA2 (trachea)] in guinea pig; type: functional, Cavia porcellus
[2] = T1/2 in canine blood; type: ADME, […], Canis lupus familiaris; conditions: dog
Summary of the method: (§1)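 1 mL of solution containing 50 µg of compound was added to 1 mL of dog or human whole blood, or to 1 mL of 33% (w/v) canine liver homogenate. They were assayed by HPLC on a phenyl column with 60% acetonitrile/40% 0.05 M sodium phosphate (pH 6.6) and UV detection. Half-life was read graphically from concentration versus time.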

Adrenergic receptor beta [3] = biological target: T1, Adrenergic receptor beta (Homo sapiens, UniProt P08588+P07550+P13945); assay: In Vitro inhibition of the beta adrenergic receptor in guinea pig atria; type: tissue-based, Cavia porcellus; conditions: target entry is the homologue from another species
[4] = t1/2 in canine liver; type: ADME, Canis lupus familiaris; conditions: dog
Canis familiaris [5] = species on record: Canis familiaris; assay: Time taken for 80% recovery at a dose of 7 microg (3-h infusion period); type: functional, organism-based; conditions: Canis lupus familiaris
Summary of the method: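 After the infusion ended, the time to 80% recovery of the blockade was recorded as duration of action. The listed dose is the average amount infused per minute over the 3-h period, in µg/(kg min).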

Canis familiaris [6] = species on record: Canis familiaris; assay: Percent inhibition of isoproterenol induced tachycardia at a dose of 7 microg (3-h infusion period); type: functional, Canis lupus familiaris
Adrenergic receptor beta [7] = biological target: T1, Adrenergic receptor beta; assay: In vitro blocking of beta adrenergic receptor in guinea pig trachea; type: tissue-based, Cavia porcellus; conditions: target entry is the homologue from another species
[8] = Time in which 1/2 of the initial amount disappeared in human blood.; type: ADME, organism-based; summary of the method: as §1
[9] = biological target: Beta-2 adrenergic receptor (Cavia porcellus) (UniProt Q8K4Z4); assay: In Vitro evaluation for […] selectivity in guinea pig
Summary of the method: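 Selectivity index calculated as 10^[pA2(atria) − pA2(trachea)] from pA2 values measured in isolated guinea pig atria and trachea. A minus sign denotes β2 selectivity.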

[10] = Stability at pH 7.4 and 37 degree Celsius (after 18 h); type: physicochemical; conditions: buffer
Summary of the method: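 Chemical stability was tested in pH 7.4 buffer at 37 °C. The percentage of parent compound remaining after 18 h of incubation was recorded.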

Chain of Beta-2 adrenergic receptor (Cavia porcellus) (Q8K4Z4 whole entry, looked up): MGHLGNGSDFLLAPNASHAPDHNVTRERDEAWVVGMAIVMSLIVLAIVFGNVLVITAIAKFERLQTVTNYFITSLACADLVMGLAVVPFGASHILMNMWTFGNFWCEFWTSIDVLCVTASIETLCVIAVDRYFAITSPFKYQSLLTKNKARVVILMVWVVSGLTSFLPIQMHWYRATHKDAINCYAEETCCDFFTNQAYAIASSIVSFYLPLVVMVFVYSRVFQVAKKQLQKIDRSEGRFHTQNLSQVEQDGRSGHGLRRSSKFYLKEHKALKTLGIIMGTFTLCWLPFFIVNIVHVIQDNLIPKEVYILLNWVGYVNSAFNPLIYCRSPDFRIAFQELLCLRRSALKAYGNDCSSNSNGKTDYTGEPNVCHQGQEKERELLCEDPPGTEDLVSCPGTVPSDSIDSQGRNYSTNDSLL

| SMILES | Selectivity [1] | half-life [2] | pA2 (Adrenergic receptor beta [3]) | pA2 (Adrenergic receptor beta [7]) | further results |
| --- | --- | --- | --- | --- | --- |
| CC(C)(C)NCC(O)COC(=O)c1cccc(O)c1 (stereo not given) | -2 | 119 min | 7.4 | 7.6 | half-life [4]: 62 min; Recovery time (Canis familiaris [5]): 25 min; Inhibition (Canis familiaris [6]): 56% |
| COc1ccc(CCNCC(O)COC(=O)c2ccc(CO)cc2)cc1OC (stereo not given) |  |  | < 5.5 |  |  |
| COc1ccccc1COC(=O)C(O)CNCCc1ccc(OC)c(OC)c1 (stereo not given) |  |  |  | 5 | pA2 (Adrenergic receptor beta [3]; Cavia porcellus): inactive |
| CC(C)(C)NCC(O)COC(=O)c1ccc(N)cc1 (stereo not given) | 1 |  | 7 | 7 |  |
| CC(C)(C)NCC(O)COC(=O)c1cccc([N+](=O)[O-])c1 (stereo not given) |  | 74 min | 6.8 |  | half-life [4]: > 180 min |
| CC(C)C(=O)NCCNCC(O)COC(=O)c1ccccc1F (stereo not given) |  |  | 6.1 |  |  |
| CC(=O)Nc1ccc(C(=O)OCC(O)CNC(C)C)cc1 (stereo not given) | 4 |  | 5.8 | 5.2 |  |
| Cc1cc(N)ccc1C(=O)OCC(O)CNC(C)(C)C (stereo not given) | -4 |  | 7.8 | 8.4 |  |
| CC(C)(C)NCC(O)COC(=O)c1cccc(OCc2ccccc2)c1 (stereo not given) |  | > 180 min |  |  | half-life [4]: > 180 min |
| COCCOC(=O)NCC(C)(C)NCC(O)COC(=O)c1ccccc1F (stereo not given) | 1 |  | 7.7 | 7.7 |  |
| CC(C)(C)NCC(O)COC(=O)c1ccc(OCc2ccccc2)cc1 (stereo not given) |  |  | 6.2 |  |  |
| CC(C)(C)NCC(O)COC(=O)C1CCCC1 (stereo not given) |  |  | 5.3 |  |  |
| CNCC(O)COC(=O)c1ccc2c(c1)OCO2 (stereo not given) |  |  | 5.3 |  |  |
| Cc1ccc(C(=O)OCC(O)CNC(C)C)cc1 (stereo not given) | 1 | 67 min | 6.8 | 6.8 | half-life [4]: 10.4 min; half-life [8]: 6 min |
| COc1ccc(CCNCC(O)COC(=O)c2cccc(F)c2)cc1OC (stereo not given) | 2 |  | 6.4 | 6.2 |  |
| COc1ccc(CCNCC(O)C(=O)Oc2ccccc2)cc1OC (stereo not given) |  |  | 5.9 | 5.9 | Selectivity [9]: 1 |
| CC(=O)Nc1cccc(C(=O)OCC(O)CNC(C)C)c1 (stereo not given) | -2 |  | 6.1 | 6.4 |  |
| Cc1cccc(C(=O)OCC(O)CNC(C)(C)C)c1 (stereo not given) | -2 |  | 7 | 7.3 |  |
| Cc1cccc(C(=O)OCC(O)CNC(C)C)c1 (stereo not given) | -3 |  | 6.8 | 7.3 |  |
| CC(C)NCC(O)COC(=O)c1cccc(N)c1 (stereo not given) | -2.5 | > 180 min | 6.4 | 6.8 | half-life [4]: > 180 min; Recovery time (Canis familiaris [5]): > 60 min; Inhibition (Canis familiaris [6]): 80% |
| C#CC(C)(C)NCC(O)COC(=O)c1ccccc1F (stereo not given) | 1 | 12 min | 6.6 | 6.7 | half-life [4]: 7 min |
| CCCOc1cccc(C(=O)OCC(O)CNC(C)C)c1 (stereo not given) |  |  | 6.6 |  |  |
| Cc1cc([N+](=O)[O-])ccc1C(=O)OCC(O)CNC(C)(C)C (stereo not given) | -5 |  | 6.6 | 7.3 |  |
| CC(C)NCC(O)COC(=O)c1cccc2ccccc12 (stereo not given) | -2.5 |  | 6.6 | 7 |  |
| CC(C)(C)NCC(O)COC(=O)c1ccc([N+](=O)[O-])cc1 (stereo not given) |  | > 180 min | 6.1 |  | half-life [4]: > 180 min; half-life [8]: 5.5 min |
| COc1ccc(CCNCC(O)COC(=O)c2ccc(N)cc2)cc1OC (stereo not given) | 6 |  | 6.5 | 5.7 |  |
| CNC(=O)NCC(C)(C)NCC(O)COC(=O)c1ccccc1F (stereo not given) | -39 | 12 min | 6.5 | 8.1 | half-life [4]: 5 min |

| SMILES | Selectivity [1] | half-life [2] | pA2 (Adrenergic receptor beta [3]) | pA2 (Adrenergic receptor beta [7]) | further results |
| --- | --- | --- | --- | --- | --- |
| C=CCOc1ccccc1C(=O)OCC(O)CNC(C)C (stereo not given) | -2 |  | 6.4 | 6.2 |  |
| CCC(C)(C)NCC(O)COC(=O)c1ccccc1F (stereo not given) | -5 | 6 min | 6.7 | 7.7 | half-life [4]: 12 min |
| CC(C)(C)NCC(O)COC(=O)C(c1ccccc1)c1ccccc1 (stereo not given) |  | > 180 min | < 5.5 |  | half-life [8]: 120 min |
| CC(C)NCC(O)COC(=O)c1cccc(F)c1 (stereo not given) |  | 52 min |  |  | half-life [4]: 11 min; half-life [8]: 8 min |
| CC(C)(C)NCC(O)COC(=O)c1cccc(N)c1 (stereo not given) | -3.5 |  | 6.7 | 7.2 |  |
| CC(C)NCC(O)COC(=O)c1ccc(F)cc1 (stereo not given) | -5 | 4 min | 6.6 | 7.3 | half-life [4]: 3 min; half-life [8]: 3.5 min |
| CC(C)(C)NCC(O)COC(=O)CCCc1ccccc1 (stereo not given) |  |  | 5.3 |  |  |
| O=C(Cc1ccccc1)NCCNCC(O)COC(=O)c1ccccc1F (stereo not given) |  |  | < 6 |  |  |
| COc1ccc(CCNCC(O)COC(=O)c2ccc(C)cc2)cc1OC (stereo not given) | 4 |  | 6.6 | 6 |  |
| Cc1ccccc1C(=O)OCC(O)CNC(C)(C)C (stereo not given) | -4 | > 180 min | 7.3 | 7.9 | half-life [4]: > 180 min; remaining at 18 h [10]: 100%; half-life [8]: > 180 min |
| C=CCOc1cccc(C(=O)OCC(O)CNC(C)C)c1 (stereo not given) | 1 |  | 6.8 | 6.8 |  |
| CC(=O)NCC(C)NCC(O)COC(=O)c1ccccc1F (stereo not given) |  |  | < 6.3 |  |  |
| CC(C)(C)NCC(O)COC(=O)Cc1ccccc1 (stereo not given) |  | 16 min | 5.6 |  | half-life [8]: 6.3 min |
| C=CCOc1ccc(C(=O)OCC(O)CNC(C)(C)C)cc1 (stereo not given) |  |  | 6 |  |  |
| CC(C)(C)NCC(O)COC(=O)CCc1ccccc1 (stereo not given) |  | < 2.5 min | < 6 |  | half-life [8]: 71 min |
| COc1ccc(CCNCC(O)C(=O)Oc2ccccc2C)cc1OC (stereo not given) |  |  | 5.9 |  |  |
| CC(C)NCC(O)COc1ccccc1 (stereo not given) | 4 |  | 8 | 7.4 |  |
| Cc1ccccc1OCC(O)CNC(C)C (stereo not given) | 3 |  | 8.6 | 8.2 |  |
| CC(C)NCC(O)COC(=O)c1ccc(OCc2ccccc2)cc1 (stereo not given) |  |  | < 6 |  |  |
| CCCOc1ccc(C(=O)OCC(O)CNC(C)(C)C)cc1 (stereo not given) |  |  | 5.4 |  |  |
| CC(C)(C)NCC(O)COC(=O)c1ccncc1 (stereo not given) |  |  | 5.3 |  |  |
| CC(C)(C)NCC(O)COC(=O)C1c2ccccc2-c2ccccc21 (stereo not given) |  |  | < 6 |  |  |
| CC(C)NCC(O)COC(=O)c1cccc([N+](=O)[O-])c1 (stereo not given) | -2.5 |  | 6.8 | 7.2 |  |
| COc1ccc(CCNCC(O)COC(=O)c2ccccc2Cl)cc1OC (stereo not given) | 2 |  | 7.8 | 7.5 | remaining at 18 h [10]: 59% |
| CC(C)(C)NCC(O)COC(=O)c1cccc2ccccc12 (stereo not given) | -4 | > 180 min | 6.8 | 7.4 | half-life [4]: > 180 min |
| CN(C)S(=O)(=O)NCC(C)(C)NCC(O)COC(=O)c1ccccc1F (stereo not given) | 1 |  | 7.4 | 7.5 |  |
